Assay [1] concerns the target MMP-2/MMP-9 (Homo sapiens) (UniProt P08253+P14780). Kind of assay: Selectivity ratio of IC50 for recombinant human MMP9 (Phe107 to Pro449 residues) expressed in Escherichia coli to IC50 for recombinant human MMP2 (Tyr110 to Asp452 residues).
Assay [2] has as its system MDA-MB-231. Kind of assay: Cytotoxicity against human MDA-MB-231 cells assessed as reduction in cell viability after 48 hrs by MTT assay. As to conditions: MDA-MB-231, 48 h. The class given is functional, cell-based. In a few lines:
(§1)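 A549, MDA-MB-231, K562, U937 and PBMC (PBMC from healthy donors) seeded at 1×10^3 cells/well and left 24 h, then exposed to compounds for 48 h at 37 °C, 5% CO2. Adherent lines were grown in DMEM, the others in RPMI-1640 with 10% heat-inactivated FBS. MTT read-out; viability expressed as % of untreated control. IC50 taken as the concentration giving 50% viability loss.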
(Formazan colour is commonly taken as a measure of viable cells.)

In assay [3] the target is T1, Interstitial collagenase (Homo sapiens, UniProt P03956).
T1 sequence (P03956 whole entry): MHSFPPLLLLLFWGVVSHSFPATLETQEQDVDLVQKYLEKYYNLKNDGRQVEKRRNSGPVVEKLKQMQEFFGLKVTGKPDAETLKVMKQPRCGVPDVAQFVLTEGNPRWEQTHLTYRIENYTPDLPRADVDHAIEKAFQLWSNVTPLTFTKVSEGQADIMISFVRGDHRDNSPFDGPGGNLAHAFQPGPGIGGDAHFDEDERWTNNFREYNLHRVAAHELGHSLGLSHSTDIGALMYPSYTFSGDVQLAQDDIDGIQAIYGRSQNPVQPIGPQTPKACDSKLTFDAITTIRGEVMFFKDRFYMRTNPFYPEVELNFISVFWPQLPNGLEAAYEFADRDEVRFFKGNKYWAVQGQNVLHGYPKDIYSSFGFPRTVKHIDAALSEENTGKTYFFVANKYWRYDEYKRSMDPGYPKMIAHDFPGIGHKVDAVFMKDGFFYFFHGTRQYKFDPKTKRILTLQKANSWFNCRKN
The assay can be described thus: Inhibition of recombinant human MMP1 (Phe100 to Gln268 residues) using Ac-Pro-Leu-Gly-S-Leu-Leu-Gly-OEt as substrate after 1 hr measured at 1 min time interval for 30 mins by microplate photometric method. In a few lines:
(§2)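 Commercial MMP kits; compound preincubated with enzyme before chromogenic substrate was added. Reactions at 37 °C for 1 h, with at least six inhibitor concentrations in triplicate. Absorbance at 410 nm read every 1 min for 30 min. NNGH used as reference inhibitor. IC50 taken from semi-logarithmic dose-response plots.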

For assay [4], the system named is A549. Kind of assay: Cytotoxicity against human A549 cells assessed as reduction in cell viability after 48 hrs by MTT assay. The class given is functional, cell-based. As to conditions: A549, 48 h. The procedure, abridged: as §1
Assay [5] has as its target 72 kDa type IV collagenase (Homo sapiens, UniProt P08253). The assay can be described thus: Inhibition of recombinant human MMP2 (Tyr110 to Asp452 residues) using Ac-Pro-Leu-Gly-S-Leu-Leu-Gly-OEt as substrate after 1 hr measured at 1 min time interval for 30 mins by microplate photometric method. In a few lines:
as §2

Assay [6] deals with Matrix metalloproteinase-9 (Homo sapiens, UniProt P14780). Kind of assay: Inhibition of recombinant human MMP9 (Phe107 to Pro449 residues) expressed in Escherichia coli using Ac-Pro-Leu-Gly-S-Leu-Leu-Gly-OEt as substrate after 1 hr measured at 1 min time interval for 30 mins by microplate photometric method. The procedure, abridged: as §2
Assay [7] concerns PBMC. The assay can be described thus: Cytotoxicity against human PBMC assessed as reduction in cell viability after 48 hrs by MTT assay. The class given is cell-based. The procedure, abridged: as §1
Assay [8] concerns U-937. Kind of assay: Cytotoxicity against human U937 cells assessed as reduction in cell viability after 48 hrs by MTT assay. It counts as functional, cell-based. As to conditions: U-937, 48 h. In a few lines:
as §1

Assay [9] has as its target Neutrophil collagenase (Homo sapiens, UniProt P22894). The assay can be described thus: Inhibition of recombinant human MMP8 (Phe99 to Gln269 residues) expressed in Escherichia coli using Ac-Pro-Leu-Gly-S-Leu-Leu-Gly-OEt as substrate after 1 hr measured at 1 min time interval for 30 mins by microplate photometric method. The procedure, abridged: as §2
In assay [10] the test system is K562. Kind of assay: Cytotoxicity against human K562 cells assessed as reduction in cell viability after 48 hrs by MTT assay. It counts as functional, cell-based. As to conditions: K562, 48 h. The procedure, abridged:
as §1

For assay [11], the target named is Matrix metalloproteinase-14 (Homo sapiens, UniProt P50281). Kind of assay: Inhibition of recombinant human MMP14 (Tyr112 to Arg298 residues) expressed in Escherichia coli using Ac-Pro-Leu-Gly-S-Leu-Leu-Gly-OEt as substrate after 1 hr measured at 1 min time interval for 30 mins by microplate photometric method. In a few lines:
as §2

In assay [12] the target is Macrophage metalloelastase (Homo sapiens, UniProt P39900). The assay can be described thus: Inhibition of recombinant human MMP12 (Phe99 to Leu271 residues) expressed in Escherichia coli using Ac-Pro-Leu-Gly-S-Leu-Leu-Gly-OEt as substrate after 1 hr measured at 1 min time interval for 30 mins by microplate photometric method. The procedure, abridged:
as §2

Structures are written as SMILES.

By IC50 is commonly meant the midpoint of a concentration-inhibition curve.

Sequence of 72 kDa type IV collagenase (P08253 whole entry): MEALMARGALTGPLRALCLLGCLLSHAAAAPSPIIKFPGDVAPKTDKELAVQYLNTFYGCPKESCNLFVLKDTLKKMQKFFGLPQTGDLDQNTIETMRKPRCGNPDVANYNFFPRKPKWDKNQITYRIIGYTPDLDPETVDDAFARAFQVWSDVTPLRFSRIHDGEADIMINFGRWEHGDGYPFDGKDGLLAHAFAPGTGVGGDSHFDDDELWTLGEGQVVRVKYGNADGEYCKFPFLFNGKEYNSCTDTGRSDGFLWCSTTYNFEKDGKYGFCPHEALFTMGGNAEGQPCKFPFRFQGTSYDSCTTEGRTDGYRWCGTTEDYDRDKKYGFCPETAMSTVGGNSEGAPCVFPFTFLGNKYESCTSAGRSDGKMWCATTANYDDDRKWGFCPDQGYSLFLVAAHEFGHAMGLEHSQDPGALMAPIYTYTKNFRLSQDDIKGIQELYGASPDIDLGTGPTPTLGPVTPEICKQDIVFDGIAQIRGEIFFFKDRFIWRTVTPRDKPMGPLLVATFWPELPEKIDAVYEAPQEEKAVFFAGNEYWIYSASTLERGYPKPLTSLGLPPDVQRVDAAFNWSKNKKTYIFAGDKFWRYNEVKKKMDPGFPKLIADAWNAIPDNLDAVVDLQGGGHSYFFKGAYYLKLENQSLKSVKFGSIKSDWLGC
Sequence of Macrophage metalloelastase (P39900 whole entry): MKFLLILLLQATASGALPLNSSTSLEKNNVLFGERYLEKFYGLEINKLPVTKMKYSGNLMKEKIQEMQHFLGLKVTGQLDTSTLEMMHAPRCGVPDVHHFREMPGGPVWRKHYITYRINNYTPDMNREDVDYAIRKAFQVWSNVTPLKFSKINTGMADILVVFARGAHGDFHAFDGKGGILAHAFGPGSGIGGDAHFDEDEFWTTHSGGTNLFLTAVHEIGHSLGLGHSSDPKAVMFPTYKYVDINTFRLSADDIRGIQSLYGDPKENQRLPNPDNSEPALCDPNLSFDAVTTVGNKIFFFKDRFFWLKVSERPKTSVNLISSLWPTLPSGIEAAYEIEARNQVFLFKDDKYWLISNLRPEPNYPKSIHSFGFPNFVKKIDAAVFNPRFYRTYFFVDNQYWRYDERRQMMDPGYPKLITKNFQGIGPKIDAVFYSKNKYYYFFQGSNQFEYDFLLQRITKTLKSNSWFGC
Sequence of Neutrophil collagenase (P22894 whole entry): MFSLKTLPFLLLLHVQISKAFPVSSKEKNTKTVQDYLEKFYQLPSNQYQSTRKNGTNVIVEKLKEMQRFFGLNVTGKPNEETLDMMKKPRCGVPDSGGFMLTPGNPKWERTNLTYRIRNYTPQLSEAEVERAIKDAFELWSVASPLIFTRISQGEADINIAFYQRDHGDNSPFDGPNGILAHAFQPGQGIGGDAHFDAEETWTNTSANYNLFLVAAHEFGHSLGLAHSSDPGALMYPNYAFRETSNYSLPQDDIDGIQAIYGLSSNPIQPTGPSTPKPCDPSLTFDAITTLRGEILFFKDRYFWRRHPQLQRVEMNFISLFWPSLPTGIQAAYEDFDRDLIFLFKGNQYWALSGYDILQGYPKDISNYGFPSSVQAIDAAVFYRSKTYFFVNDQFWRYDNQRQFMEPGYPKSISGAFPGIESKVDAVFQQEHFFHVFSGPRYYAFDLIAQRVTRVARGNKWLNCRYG
Sequence of Matrix metalloproteinase-9 (P14780 whole entry): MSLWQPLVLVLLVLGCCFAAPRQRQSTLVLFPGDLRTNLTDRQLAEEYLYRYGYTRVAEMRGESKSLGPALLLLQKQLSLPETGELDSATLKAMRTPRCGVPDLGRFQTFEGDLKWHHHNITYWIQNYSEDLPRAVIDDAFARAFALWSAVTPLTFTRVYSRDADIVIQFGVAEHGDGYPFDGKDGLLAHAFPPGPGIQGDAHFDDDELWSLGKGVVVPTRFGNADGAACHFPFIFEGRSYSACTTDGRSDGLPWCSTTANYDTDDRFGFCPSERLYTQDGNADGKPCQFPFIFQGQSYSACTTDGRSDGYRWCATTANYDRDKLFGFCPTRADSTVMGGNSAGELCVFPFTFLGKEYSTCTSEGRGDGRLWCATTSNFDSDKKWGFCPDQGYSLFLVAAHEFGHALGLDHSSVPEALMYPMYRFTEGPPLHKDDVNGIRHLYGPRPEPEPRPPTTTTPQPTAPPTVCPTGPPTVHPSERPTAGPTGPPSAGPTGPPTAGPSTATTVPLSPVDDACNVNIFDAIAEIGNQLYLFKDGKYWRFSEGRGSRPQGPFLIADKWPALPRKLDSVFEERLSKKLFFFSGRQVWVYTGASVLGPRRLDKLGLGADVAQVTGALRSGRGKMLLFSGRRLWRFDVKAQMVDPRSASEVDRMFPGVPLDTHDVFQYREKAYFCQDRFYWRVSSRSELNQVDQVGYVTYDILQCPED

As to `O=C(CC[C@H](NS(=O)(=O)c1ccc([N+](=O)[O-])cc1)C(=O)O)NCc1ccccc1`, the Ratio IC50 in [1] is over 25. Besides, the IC50 is 175 µM in assay [2]; over 500 µM in assay [3]; 343 µM in [4]; 0.21 µM in [5]; 6.37 µM in assay [6]; over 1000 µM in assay [7]. Moreover, the IC50 in [8] came to 102 µM; in [9], 173 µM; in assay [10] it was 23.4 µM; in assay [11], 109 µM; in assay [12] it was 95.2 µM.
For `CC(C)CNC(=O)CC[C@H](NS(=O)(=O)c1ccc([N+](=O)[O-])cc1)C(=O)O`, the concentration for half-maximal inhibition (IC50) in assay [2] was over 500 µM; in assay [3], over 500 µM; in [4] it was over 500 µM; in assay [5], 8.52 µM; in [6], 5.14 µM; in assay [7] it was over 1000 µM. Further, the IC50 in assay [8] is 93.8 µM; in assay [9], 483 µM; in assay [10], 42.5 µM; in assay [11], 309 µM; in [12], over 500 µM.
`CCCCNC(=O)CC[C@H](NS(=O)(=O)c1ccc([N+](=O)[O-])cc1)C(=O)O`: the half-inhibitory concentration (IC50) in assay [2] is over 500 µM; in assay [3], over 500 µM; in assay [4], 276 µM; in [5] it was 4.07 µM; in assay [6], 6.36 µM; in assay [7], over 1000 µM. Further, the concentration for half-maximal inhibition (IC50) in assay [8] was determined as 94 µM; in assay [9] it was 346 µM; in [10], 19.7 µM; in [11], 111 µM; in assay [12], 198 µM.
For the compound `CNC(=O)CC[C@H](NS(=O)(=O)c1ccc([N+](=O)[O-])cc1)C(=O)O`, the Ratio IC50 in assay [1] came to 2.63. Besides, the IC50 was over 500 µM in assay [2]; over 500 µM in assay [3]; over 500 µM in assay [4]; 2.85 µM in assay [5]; 7.5 µM in assay [6]; over 1000 µM in [7]. Also, the IC50 in assay [8] is over 500 µM; in assay [9], 401 µM; in assay [10], over 500 µM; in assay [11] it was over 500 µM; in [12], over 500 µM.
For `CCNC(=O)CC[C@H](NS(=O)(=O)c1ccc([N+](=O)[O-])cc1)C(=O)O`, the IC50 is over 500 µM in assay [2]; over 500 µM in assay [3]; 221 µM in assay [4]; 5.34 µM in assay [5]; 4.8 µM in assay [6]; over 1000 µM in assay [7]. The IC50 in [8] is 89.4 µM; in assay [9] it was 298 µM; in [10], over 500 µM; in [11] it was 87.1 µM; in assay [12] it was 109 µM.
As for `CC(C)NC(=O)CC[C@H](NS(=O)(=O)c1ccc([N+](=O)[O-])cc1)C(=O)O`, the Ratio IC50 in assay [1] came out at 2.82. Besides, the IC50 in [2] is over 500 µM; in [3], over 500 µM; in assay [4], over 500 µM; in assay [5], 2.12 µM; in [6], 5.97 µM; in assay [7] it was over 1000 µM. For the same compound, the IC50 in assay [8] is 95.1 µM; in [9], over 500 µM; in assay [10], 19.8 µM; in assay [11], 301 µM; in assay [12], 493 µM.
Turning to `NC(=O)CC[C@H](NS(=O)(=O)c1ccc([N+](=O)[O-])cc1)C(=O)O`, the Ratio IC50 in assay [1] worked out at 4.24. The IC50 in assay [2] was over 500 µM; in assay [3], over 500 µM; in [4], over 500 µM; in assay [5], 1.65 µM; in assay [6], 7 µM; in assay [7], over 1000 µM. The IC50 in assay [8] was over 500 µM; in [9] it was 199 µM; in assay [10], over 500 µM; in assay [11], 76.3 µM; in [12], 100 µM.
